PubChem BioAssay
Records with an inconclusive call do not appear.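 How the source made its calls, unless noted: active means cell viability at or below a set limit in both duplicate runs, the limit being the all-compound median minus 4 SD (cut at about 23% in these data, passing the limit was not always enough); inconclusive means no clear call, values can overlap the other calls; inactive means the rest.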

Tests used:
[1] = S. cerevisiae growth inhibition in permissive medium (OD615), pilot counter-assay for S. cerevisiae lifespan shortening project, permissive growth control (AID 705;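 active means growth inhibition above 25% in both replicates, a cutoff set 3 SD above the mean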); details: OD615, 24 h, at 10 µM, hits give high values
Method in brief: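 assay system = Saccharomyces cerevisiae strain carrying genetically modified DeaD replicative-lifespan system | technique = absorbance (optical density) at 615 nm | buffer or medium = permissive raffinose/galactose medium | timing = cells pre-grown 4 h, then 24 h compound exposure, 30 °C humidified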

[2] = S. cerevisiae growth inhibition in restrictive medium, OD615, pilot screen, restrictive growth control, yeast lifespan reduction project (AID 706;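 active means growth inhibition above a set limit, 3 SD over mean compound inhibition, in both replicates, cut at about 43% in these data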;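 further: modified DeaD lifespan yeast strain shifted to restrictive glucose medium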); details: OD615, 48 h, at 10 µM, hits give high values
Method in brief: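 System: modified S. cerevisiae. Buffer or medium: CSMM-D glucose medium. Incubation: 4 h pre-growth plus 48 h compound exposure, 30 °C. Detection: absorbance (optical density) measured at 615 nm.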

[3] = doxorubicin toxicity protection in MRP-1 cells – H69AR cells, CellTiter-Glo, duplicate, MRP-1 activator project, pilot screen (AID 807;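 active means viability increase at or above a cutoff of the median across tested compounds plus 3 SD, cut at about 8.5% in these data, passing the limit was not always enough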;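 further: compound pretreatment 18-22 h then 72 h combined with doxorubicin; 0% = doxorubicin alone and 100% = vehicle without doxorubicin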); details: H69AR viability with doxorubicin, CellTiter-Glo luminescence; at 10 µM; hits give high values
[4] = viability of HCT116 without oncogenic beta-catenin – human colon tumor cells, pilot screen (AID 823); details: HCT116 beta-catenin knockout viability, CellTiter-Glo, 60 h; at 10 µM; hits give low values;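 further: 0% = wells killed by 20 µM Hyamine and 100% = untreated DMSO cell wells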
[5] = viability of PTEN-null HCT116 cells – cell-based, HCT116 clonal line, CellTiter-Glo, pilot screen (AID 824;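 active means viability at or below 27.92% in each of two runs, the all-compound median minus 4 SD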;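 further: 0% = 20 µM Hyamine control and 100% = vehicle cell control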); details: HCT116 PTEN-deleted viability, 60 h, at 10 µM, hits give low values
[6] = RAM pathway blockade in budding yeast – dse1pr::URA3 reporter, 5-FOA selection, pilot screen (AID 869;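 active means inhibition over a set limit, the all-compound mean plus 3 SD, in both replicate runs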;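 further: 0% = DMSO wells with no growth and 100% = 10 µM 1-NA-PP1 with full growth; RAM network block rescues cells from 5-FOA so hits raise OD615 growth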); details: S. cerevisiae dse1pr::URA3 5-FOA growth, OD615, 2 d; at 10 µM; hits give high values; strain carries analog-sensitive mutant Cbk1 kinase
[7] = RAM signaling pathway blockade in yeast – S. cerevisiae, Pdr1DBD-CYC8 efflux-inhibited sensitized strain, primary screen (AID 1298;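 active means RAM network inhibition above 8.4% in each of two replicates, 3 SD over the compound average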;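 further: 0% = DMSO untreated cells without growth and 100% = 10 µM 1-NA-PP1 full growth; higher means more yeast growth rescued from 5-FOA killing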); details: S. cerevisiae cbk1-as DSE1-URA3 strain, 5-FOA growth OD615, 2 d; at 50 µM; hits give high values

O=C(Nc1c(C(=O)N2CCCCC2)cnn1-c1ccccc1)c1ccccc1
inactive: growth inhibition [1] -13.8% | growth inhibition [2] -4.25% | viability increase [3] -1.28% | viability [4] 105% | viability [5] 92% | inhibition [6] 1.99% | RAM network inhibition [7] 2.44%

COc1ccc(S(=O)(=O)N2CCC(C(=O)Nc3cccc(Cl)c3)CC2)cc1OC
inactive: growth inhibition [1] -2.42% | growth inhibition [2] -2.81% | viability increase [3] -3.54% | viability [4] 75.9% | viability [5] 78% | inhibition [6] 0.63% | RAM network inhibition [7] 1.52%

CC1(C)CC(=O)C2=C(C1)N(c1ccc(F)cc1)C(=O)CC2c1cccnc1 (configuration not stated)
inactive: growth inhibition [1] 0.065% | growth inhibition [2] -2% | viability increase [3] -2.17% | viability [4] 95.9% | viability [5] 100% | inhibition [6] 2.41% | RAM network inhibition [7] 5.94%

COc1cc(OC)cc(C(=O)Nn2cc(C(=O)N3CCN(C)CC3)c3ccccc3c2=O)c1
inactive: growth inhibition [1] -6.21% | growth inhibition [2] -7.65% | viability increase [3] -0.92% | viability [4] 105% | viability [5] 93.1% | inhibition [6] 1.17% | RAM network inhibition [7] 3.86%

Cc1ccc2c(c1)-c1c(cnn1CC(=O)N1CCCN(Cc3ccccc3F)C1)CO2
inactive: growth inhibition [1] -0.225% | growth inhibition [2] -1.89% | viability increase [3] -2.83% | viability [4] 88.9% | viability [5] 93.1% | inhibition [6] 1% | RAM network inhibition [7] 1.9%

COc1ccc(S(=O)(=O)NCc2ccc3c(c2)cc(C)n3C)cc1
inactive: growth inhibition [1] -0.89% | growth inhibition [2] -11.2% | viability increase [3] -4.17% | viability [4] 99.1% | viability [5] 96% | inhibition [6] 1.31% | RAM network inhibition [7] 7.17%

Nc1c(C(=O)Nc2ccc3c(c2)OCCO3)nnn1CCc1ccccc1
inactive: growth inhibition [1] -3.04% | growth inhibition [2] 3.6% | viability increase [3] -5.88% | viability [4] 39.1% | viability [5] 35.4% | inhibition [6] 1.43% | RAM network inhibition [7] 7.68%

CC1=C(C(=O)OC2CCCCCCC2)C(c2ccc(O)cc2)NC(=O)N1 (configuration not stated)
inactive: growth inhibition [1] -3.17% | growth inhibition [2] 4.04% | viability increase [3] -0.32% | viability [4] 73.8% | viability [5] 72% | inhibition [6] 1.85% | RAM network inhibition [7] 3.65%

CCS(=O)(=O)NCCc1csc(-c2cccnc2)n1
inactive: growth inhibition [1] -1.29% | growth inhibition [2] -6.54% | viability increase [3] -0.37% | viability [4] 102% | viability [5] 102% | inhibition [6] 2.48% | RAM network inhibition [7] 6.14%

CCSCCOC(=O)C1=C(C)NC(=O)NC1c1ccc2c(c1)OCO2 (configuration not stated)
inactive: growth inhibition [1] 3.31% | growth inhibition [2] 3.72% | viability increase [3] -1.35% | viability [4] 94.3% | viability [5] 94.5% | inhibition [6] 2.05% | RAM network inhibition [7] 0.41%

Cc1ccc(C2CC(c3ccccc3C)n3nc(N)nc3N2)cc1 (configuration not stated)
inactive: growth inhibition [1] 0.605% | growth inhibition [2] -2.86% | viability increase [3] -0.57% | viability [4] 84.6% | viability [5] 83% | inhibition [6] 0.77% | RAM network inhibition [7] 4.75%

Cc1cc(C(=O)N2CCN(c3ccccn3)CC2)no1
inactive: growth inhibition [1] -1.03% | growth inhibition [2] 0.795% | viability increase [3] 0.33% | viability [4] 109% | viability [5] 102% | inhibition [6] 1.05% | RAM network inhibition [7] 2.86%

CCCn1c2ccccc2c2cc(C(=O)O)ccc21
inactive: growth inhibition [1] -20.7% | growth inhibition [2] -6% | viability increase [3] -3.03% | viability [4] 106% | viability [5] 93.5% | inhibition [6] 1.95% | RAM network inhibition [7] 2.82%

COCCN(C(=O)Nc1ccccc1)C(C)c1cccnc1 (configuration not stated)
inactive: growth inhibition [1] 9.6% | growth inhibition [2] -1.42% | viability increase [3] -2.41% | viability [4] 93.5% | viability [5] 97.5% | inhibition [6] 1.54% | RAM network inhibition [7] -1.08%

O=C(C1CC(c2ccc(F)cc2)=NO1)N1CCc2ccccc2C1 (configuration not stated)
inactive: growth inhibition [1] 1.34% | growth inhibition [2] -7.89% | viability increase [3] 0.59% | viability [4] 101% | viability [5] 99.5% | inhibition [6] 1.91% | RAM network inhibition [7] 7.63%

O=C(NCCn1ccc2ccccc21)c1ccc(S(=O)(=O)N2CCOCC2)cc1
inactive: growth inhibition [1] 3.54% | growth inhibition [2] -8.71% | viability increase [3] -2.92% | viability [4] 101% | viability [5] 96.7% | inhibition [6] 0.33% | RAM network inhibition [7] 6.66%

O=C(NCc1nc2ccccc2[nH]1)c1cccs1
inactive: growth inhibition [1] -13.9% | growth inhibition [2] -1.7% | viability increase [3] 0.55% | viability [4] 105% | viability [5] 103% | inhibition [6] 2.04% | RAM network inhibition [7] 5.75%

O=C(O)c1ccc2c(c1)N(Cc1cccc(F)c1)C(=O)CS2
inactive: growth inhibition [1] 2.4% | growth inhibition [2] -0.16% | viability increase [3] 0.93% | viability [4] 102% | viability [5] 102% | inhibition [6] 0.2% | RAM network inhibition [7] 1.36%

CCCNC(=O)c1noc2c1CCc1ccccc1-2
inactive: growth inhibition [1] -1.21% | growth inhibition [2] 5.41% | viability increase [3] -1.54% | viability [4] 98.3% | viability [5] 104% | inhibition [6] 0.305% | RAM network inhibition [7] -1.13%

O=C(Nc1ccc(S(=O)(=O)N2CCOCC2)cc1)c1ccc(Cl)cc1
inactive: growth inhibition [1] -7.83% | growth inhibition [2] -8.68% | viability increase [3] -1.99% | viability [4] 61.1% | viability [5] 80.2% | inhibition [6] 2.31% | RAM network inhibition [7] 3.83%

O=C(NCCN1C(=O)C2C3C=CC(C3)C2C1=O)Nc1ccccc1 (configuration not stated)
inactive: growth inhibition [1] -8.45% | growth inhibition [2] 1.35% | viability increase [3] 0.28% | viability [4] 102% | viability [5] 93.2% | inhibition [6] 0.71% | RAM network inhibition [7] -0.05%

O=C1N/C(=N/c2ccccn2)SC1Cc1ccccc1 (configuration not stated)
inactive: growth inhibition [1] 0.405% | growth inhibition [2] 1.97% | viability increase [3] 0.48% | viability [4] 102% | viability [5] 93.6% | inhibition [6] 3.98% | RAM network inhibition [7] 6.35%

COc1ccc2c(Cl)c(C(=O)NC3CCS(=O)(=O)C3)sc2c1 (configuration not stated)
inactive: growth inhibition [1] 1.61% | growth inhibition [2] -6.69% | viability increase [3] 2.14% | viability [4] 93.3% | viability [5] 99.3% | inhibition [6] 1.92% | RAM network inhibition [7] 1.43%

Cc1ccc2oc(=O)c3cnn(CC(=O)N(CCCN4CCOCC4)Cc4ccco4)c3c2c1
inactive: growth inhibition [1] -16.5% | growth inhibition [2] -28.7% | viability increase [3] -3.59% | viability [4] 93.2% | viability [5] 87.9% | inhibition [6] 1.55% | RAM network inhibition [7] 3.73%

COc1ccc(Cl)cc1C(=O)Nc1cc(=O)n(C)c(=O)n1C
inactive: growth inhibition [1] -16.1% | growth inhibition [2] -29.6% | viability increase [3] -1.06% | viability [4] 102% | viability [5] 99.1% | inhibition [6] 1.71% | RAM network inhibition [7] 2.2%

O=C(NCc1cn2ccsc2n1)c1c(F)cccc1Cl
inactive: growth inhibition [1] -10.2% | growth inhibition [2] -8.81% | viability increase [3] 1.01% | viability [4] 107% | viability [5] 99.6% | inhibition [6] 0.93% | RAM network inhibition [7] 2.61%

CCN1CCCC1CNC(=O)Cn1cnc2sc(C)c(S(=O)(=O)N3CCC(C)CC3)c2c1=O (configuration not stated)
inactive: growth inhibition [1] -4.5% | growth inhibition [2] -14.6% | viability increase [3] -4.44% | viability [4] 104% | viability [5] 84% | inhibition [6] 2.9% | RAM network inhibition [7] 4.06%

Cc1ccc(CC2S/C(=C(/C#N)C(=O)NCc3ccco3)N(c3ccccc3)C2=O)cc1 (configuration not stated)
inactive: growth inhibition [1] 1.42% | growth inhibition [2] 2.41% | viability increase [3] -7.76% | viability [4] 45% | viability [5] 60.6% | inhibition [6] 0.44% | RAM network inhibition [7] 1.64%

OC(COc1ccc2ccccc2c1)CN1CCN(c2ccc(F)cc2)CC1 (configuration not stated)
inactive: growth inhibition [1] 3.06% | growth inhibition [2] -5.26% | viability increase [3] -4.36% | viability [4] 81.7% | viability [5] 84.4% | inhibition [6] 1.09% | RAM network inhibition [7] 1.23%

CCOC(=O)COc1cc2c(C(=O)OCC)c(C)oc2cc1Br
inactive: growth inhibition [1] -10% | growth inhibition [2] -2.66% | viability increase [3] -2.07% | viability [4] 89.3% | viability [5] 89.8% | inhibition [6] 1.04% | RAM network inhibition [7] 12.8%

CCOC(=O)COc1cccc2c(=O)n(CC(=O)N3CCc4ccccc43)ccc12
inactive: growth inhibition [1] -10.5% | growth inhibition [2] -15.5% | viability increase [3] -2.89% | viability [4] 98.6% | viability [5] 90.7% | inhibition [6] 1.25% | RAM network inhibition [7] 3.56%

O=C(CCS(=O)(=O)c1ccccc1)Nc1nccs1
inactive: growth inhibition [1] -13.9% | growth inhibition [2] -10.5% | viability increase [3] -8.48% | viability [4] 62.2% | viability [5] 72.7% | inhibition [6] 1.48% | RAM network inhibition [7] 5.64%

CCOc1ccccc1-c1nc(C(N)=O)c2[nH]c(=O)n(-c3ccc(F)cc3)c2n1
inactive: growth inhibition [1] -8.26% | growth inhibition [2] -0.005% | viability increase [3] -4.08% | viability [4] 90.2% | viability [5] 83.9% | inhibition [6] 0.93% | RAM network inhibition [7] -0.71%

COc1ccc(Nc2nc(C)cc(C)c2C#N)cc1OC
inactive: growth inhibition [1] -2.02% | growth inhibition [2] 5.43% | viability increase [3] 1.79% | viability [4] 107% | viability [5] 107% | inhibition [6] 0.715% | RAM network inhibition [7] 1.79%

C=CCn1c(SCC(=C)C)nc2c1c(=O)[nH]c(=O)n2C
inactive: growth inhibition [1] -14.8% | growth inhibition [2] -25.6% | viability increase [3] -0.41% | viability [4] 109% | viability [5] 97% | inhibition [6] -0.415% | RAM network inhibition [7] 1.55%

NCCCC(=O)N1c2ccccc2Sc2ccccc21
inactive: growth inhibition [1] -16% | growth inhibition [2] 3.53% | viability increase [3] -2.97% | viability [4] 73.2% | viability [5] 73.9% | inhibition [6] 2.5% | RAM network inhibition [7] 0.52%
